Source: ChEMBL document CHEMBL1131127, “Syntheses of trans-5-oxo-hexahydro-pyrrolo[3,2-b]pyrroles and trans-5-oxo-hexahydro-furo[3,2-b]pyrroles (pyrrolidine trans-lactams and trans-lactones): new pharmacophores for elastase inhibition” (J Med Chem, 1998)

Columns and labels:
[1] = molecular target: T1, Chymotrypsinogen A (Bos taurus, UniProt P00766); assay: The compound was tested for inhibition of Chymotrypsinogen with a pre-incubation time of 15 min.
[2] = molecular target: T2, Neutrophil elastase (Homo sapiens, UniProt P08246); assay: The compound was tested for inhibition of human neutrophil elastase enzyme with a pre-incubation time of 0 min.
T2 sequence (P08246 whole entry): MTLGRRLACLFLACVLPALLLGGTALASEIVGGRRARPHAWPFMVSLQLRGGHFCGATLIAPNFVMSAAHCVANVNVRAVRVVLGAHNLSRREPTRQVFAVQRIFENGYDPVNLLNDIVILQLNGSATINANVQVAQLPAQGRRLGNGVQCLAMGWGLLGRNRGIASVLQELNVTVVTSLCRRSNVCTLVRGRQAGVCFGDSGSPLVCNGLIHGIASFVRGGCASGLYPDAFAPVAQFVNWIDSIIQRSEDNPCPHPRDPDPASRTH
Method in brief: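 HNE IC50: compound preincubated at 30 °C with substrate MeO-Succ-Ala-Ala-Pro-Val-p-nitroanilide, reaction started by adding HNE (0 min enzyme preincubation); p-nitroanilide release followed spectrophotometrically. Errors as standard deviations.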

[3] = molecular target: T2, Neutrophil elastase; assay: The compound was tested for inhibition of human neutrophil elastase enzyme with a pre-incubation time of 40 min.
Method in brief: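 Compound preincubated with HNE for 40 min, then reaction started with MeO-Succ-Ala-Ala-Pro-Val-p-nitroanilide; p-nitroanilide release monitored spectrophotometrically to give IC50. Errors quoted as standard deviations.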

[4] = molecular target: T3, Prothrombin (Homo sapiens, UniProt P00734); assay: The compound was tested for inhibition of thrombin with a pre-incubation time of 15 min.
[5] = molecular target: T4, Cathepsin G (Homo sapiens, UniProt P08311); assay: The compound was tested for inhibition of cathepsin G with a pre-incubation time of 15 min
T4 sequence (P08311 whole entry): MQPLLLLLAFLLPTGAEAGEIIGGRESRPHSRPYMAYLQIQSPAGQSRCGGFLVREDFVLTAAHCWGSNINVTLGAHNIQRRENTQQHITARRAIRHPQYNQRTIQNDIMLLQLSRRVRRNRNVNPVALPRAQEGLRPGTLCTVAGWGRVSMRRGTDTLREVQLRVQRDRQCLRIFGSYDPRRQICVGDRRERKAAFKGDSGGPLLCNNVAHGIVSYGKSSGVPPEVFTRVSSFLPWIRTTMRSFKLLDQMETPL

[6] = molecular target: T1, Chymotrypsinogen A; assay: The compound was tested for inhibition of Chymotrypsinogen with a pre-incubation time of 15 min
[7] = molecular target: T2, Neutrophil elastase; assay: The compound was tested for inhibition of human neutrophil elastase enzyme with a pre-incubation time of 15 min.
Method in brief: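 IC50 against HNE determined after a 15-min preincubation of compound with enzyme; substrate MeO-Succ-Ala-Ala-Pro-Val-p-nitroanilide, p-nitroanilide release read spectrophotometrically.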

[8] = molecular target: T3, Prothrombin; assay: The compound was tested for inhibition of thrombin with a pre-incubation time of 15 min
[9] = molecular target: T3, Prothrombin; assay: The compound was tested for inhibition of thrombin with a preincubation time of 15 min

Row | IC50 [1] [µM] | IC50 [2] [µM] | IC50 [3] [µM] | IC50 [4] [µM] | IC50 [5] [µM] | IC50 [6] [µM] | IC50 [7] [µM] | IC50 [8] [µM] | IC50 [9] [µM] | SMILES
1 |  | > 100 | 0.088 | > 100 |  | 11.5 |  |  |  | C=CC[C@H]1C(=O)N(S(=O)(=O)c2cccc3ccccc23)[C@H]2CCN(C(=O)OCc3ccccc3)C12 (stereo partly drawn)
2 |  | 0.37 | 0.056 | 53.2 |  | 40.6 |  |  |  | C=CC[C@H]1C(=O)N(S(C)(=O)=O)[C@H]2CCN(C(=O)OCc3ccccc3)[C@H]12
3 |  | 0.023 | 0.036 |  |  | 0.98 |  |  | 78.8 | CCC[C@@H](NC(=O)N1C(=O)C(CC)(CC)[C@@H]1Oc1ccc(C(=O)N2CCN(C)CC2)cc1)c1ccc2c(c1)OCO2

Second part, the molecule before the results:

Row | SMILES | IC50 [1] [µM] | IC50 [2] [µM] | IC50 [3] [µM] | IC50 [4] [µM] | IC50 [5] [µM] | IC50 [6] [µM] | IC50 [7] [µM] | IC50 [8] [µM] | IC50 [9] [µM]
4 | C=CC[C@H]1C(=O)N[C@H]2CCN(C(=O)OCc3ccccc3)[C@@H]21 | > 100 | > 500 | > 500 | > 100 |  |  |  |  | 
5 | C=CC[C@H]1C(=O)O[C@H]2CCN(C(=O)OCC)C21 (stereo partly drawn) |  |  |  | > 200 | 3.6 | 4 | 0.069 |  | 
6 | C=CC[C@@H]1C(=O)O[C@H]2CCN(C(=O)OCc3ccccc3)C21 (stereo partly drawn) |  | 12.8 | 0.074 |  |  | 4.86 |  | 44.6 | 
7 | C=CC[C@H]1C(=O)O[C@H]2CCN(C(=O)OCc3ccccc3)C21 (stereo partly drawn) |  | 0.336 | 0.047 |  |  | 15.9 |  | 49 | 
